Results pooled from the literature.
Compare with care: the assays were run in different laboratories.

SMILES | tested on | test | test system | setting | measurement | result
C[C@H](N)C(=O)Nc1ccccc1/N=c1\cc(-c2ccc3c(c2)OCCO3)oc2c([N+](=O)[O-])cccc12 | NCI-H1975 | cell growth or viability, CCK-8 |  | 1 µM | inhibition | 1.15%
CCCC(=O)Nc1ccc(-c2ccc3ncn(Cc4ccccc4)c(=O)c3c2)cn1 | NCI-H1975 | cell growth or viability, CCK-8 |  | 72 h | IC50 | > 10 µM
O=C(Nc1nc2cc(-c3ccc4ncn(Cc5ccccc5)c(=O)c4c3)ccc2s1)NC1CCCCC1 | NCI-H1975 | cell growth or viability, MTT |  | 72 h | IC50 | > 20 µM
C[C@@H]1[C@H](O)[C@@H](C)/C=C/C=C/C=C/C=C/C=C/C=C/C=C/[C@H](O[C@@H]2O[C@H](C)[C@@H](O)[C@H](N)[C@@H]2O)C[C@@H]2O[C@](O)(C[C@@H](O)C[C@@H](O)[C@H](O)CC[C@@H](O)C[C@@H](O)CC(=O)O[C@H]1C)C[C@H](O)[C@H]2C(=O)O | Leishmania amazonensis | parasite growth, MTT |  | promastigote | IC50 | 0.28 µM
Nc1nc2c(ncn2COCCO)c(=O)[nH]1 | Human alphaherpesvirus 2 | viral replication, inhibitor, qPCR | BEAS-2B |  | IC50 | 0.16 µM
CCCC(C)C(=O)Nc1ccc(-c2ccc3ncn(CCC)c(=O)c3c2)cn1 (stereo not drawn) | NCI-H1975 | cell growth or viability, CCK-8 |  | 72 h | IC50 | 2.76 µM
NCCC(=O)Nc1ccccc1/N=c1\cc(-c2ccc3oc(N)nc3c2)oc2ccccc12 | NCI-H1975 | cell growth or viability, CCK-8 |  | 1 µM | inhibition | 24.3%
Cc1ccc(C(=O)Nc2ccc(-c3ccc4ncn(Cc5ccccc5)c(=O)c4c3)cn2)cc1 | NCI-H1975 | cell growth or viability, CCK-8 |  | 72 h | IC50 | > 10 µM
COc1cccc(NC(=O)Nc2nc3cc(-c4ccc5ncn(Cc6ccccc6)c(=O)c5c4)ccc3s2)c1 | NCI-H1975 | cell growth or viability, MTT |  | 72 h | IC50 | > 20 µM
CCCCn1cnc2ccc(-c3ccc(NC(=O)C4CCCCC4)nc3)cc2c1=O | NCI-H1975 | cell growth or viability, CCK-8 |  | 72 h | IC50 | 1.6 µM
CC(C)NC(=O)Nc1nc2cc(-c3ccc4ncn(Cc5ccccc5)c(=O)c4c3)ccc2s1 | NCI-H1975 | cell growth or viability, MTT |  | 72 h | IC50 | 5.54 µM
NCCC(=O)Nc1ccc(/N=c2\cc(-c3ccc4c(c3)OCO4)oc3ccccc23)cc1 | NCI-H1975 | cell growth or viability, CCK-8 |  | 1 µM | inhibition | 0.71%
CCCCn1cnc2ccc(-c3ccc4sc(NC(=O)Nc5ccc(F)cc5)nc4c3)cc2c1=O | NCI-H1975 | cell growth or viability, MTT |  | 72 h | IC50 | 0.69 µM
CCOc1ccc(Nc2c3c(nc4ccccc24)CCC3)cc1 | Leishmania amazonensis | parasite growth, MTT |  | promastigote | IC50 | 1.43 µM
NCC(=O)Nc1ccccc1/N=c1\cc(-c2ccc3c(c2)OCO3)oc2c(N)cccc12 | NCI-H1975 | cell growth or viability, CCK-8 |  | 1 µM | inhibition | 4.64%
